Assay results from different studies.
Compare with care: the assays were run in different laboratories.
Target: Interleukin-1 receptor-associated kinase 1 (IRAK1, Homo sapiens, UniProt P51617)

O=C(Nc1cnn(-c2csc(C(=O)NC3COC3)c2)c1)Nc1ccccc1Cl — remaining activity (enzyme activity; inhibitor; 5 µM): 112%
CC(=O)N1CCC(c2ccc(C(=O)NC3=NCCN3)cc2C(F)(F)F)CC1 — remaining binding (cell-free assay; competition with immobilised ligand; 1 µM): 78%
COc1cccc2c(NCc3ccccc3)nc(-n3c(N)nc4ccccc43)nc12 — inhibition (target engagement in cells; inhibitor; chemoproteomics; 20 mM): -2.2%
CC(C)(O)[C@H]1CC[C@H](Nc2ccc3ncc(-c4cccc(C(F)(F)F)c4)n3n2)CC1 — remaining activity (enzyme activity; inhibitor; 1 µM): 87.1%
Cc1sc(C(=O)NC2COC2)cc1-n1cc(NC(=O)Nc2c(F)cccc2Cl)cn1 — remaining activity (enzyme activity; inhibitor; 10 µM): 79.9%
C=CC(=O)Nc1cc(Nc2nccc(Nc3cc(Cl)c(F)cc3C(C)(C)O)n2)c(OC)cc1N1CC[C@@H](N(C)C)C1 — inhibition (enzyme activity; inhibitor; 1 µM): 11%
COc1ccc(COc2ccc(Cc3cnc(N)nc3N)cc2OC)cc1 — remaining signal (cell-free assay; 0.5 µM): 123%
COc1cc(Nc2cnc(C#N)c(O[C@H](C)CN(C)C)n2)ncc1-c1cnn(C)c1 — remaining activity (enzyme activity; inhibitor; radiometric; 1 µM): 17%
CNC(=O)c1cc(Oc2ccc(NC(=O)Nc3ccc(Cl)c(C(F)(F)F)c3)cc2)ccn1 — inhibition (enzyme activity; inhibitor; 0.3 µM): -4%
Cc1nc(Cc2cccc(C(F)(F)F)c2)sc1-c1ccc(C(N)=O)nc1 — remaining binding (cell-free assay; competition with immobilised ligand; 1 µM): 100%
CCCOc1ccc(OC)c(F)c1C(=O)c1ccc(C(=O)N[C@@H]2CNC[C@H]2NC(=O)c2ccc3[nH]ncc3c2)cc1 — remaining activity (enzyme activity; inhibitor; 10 µM): 49%
FC(F)(F)Oc1cccc(-c2cnc3ccc(-c4ccncc4)nn23)c1 — activity vs control (enzyme activity; inhibitor; radiometric; 5 µM): 24%
Cc1cc(C)c(-n2ccn3nc(-c4cccnc4)cc23)cc1NC(=O)c1cc(C#N)cc(S(F)(F)(F)(F)F)c1 — remaining binding (cell-free assay; competition with immobilised ligand; 0.1 µM): 87.3%
CCN(CC)c1ccc(C2=NNC(=O)CC2C)cc1[N+](=O)[O-] (centres unmarked) — remaining activity (enzyme activity; inhibitor; 10 µM): 89%
Cc1ccc(Nc2nccc(N(C)c3ccc4c(C)n(C)nc4c3)n2)cc1S(N)(=O)=O — inhibition (enzyme activity; inhibitor; 0.3 µM): -6%
CN(C)C1CCN(CC#Cc2nn(C3CCCC3)c3nc(NCc4ccccc4)ncc23)C1 (centres unmarked) — inhibition (enzyme activity; inhibitor; FRET; 0.1 µM): 6%
CCCOc1ccc([C@@H]2[C@@H](C(=O)O)[C@H](c3ccc4c(c3)OCO4)CN2CC(=O)Nc2c(CC)cccc2CC)cc1 — remaining binding (cell-free assay; competition with immobilised ligand; 1 µM): 96%
COc1cc2nccc(Oc3ccc(NC(=O)c4c5n(n(-c6ccc(F)cc6)c4=O)CCCC5)cc3)c2cc1OC — inhibition (enzyme activity; inhibitor; 0.1 µM): -7%
COc1cc(-c2cc(-c3ccc(N4CCNCC4)cc3)cnc2C)cc(OC)c1OC — inhibition (enzyme activity; inhibitor; 0.1 µM): 2%
O=C(NC[C@@H]1[C@H]2CN(C(=O)OCc3cc(C(F)(F)F)cc(C(F)(F)F)c3)C[C@@H]12)c1ccc2[nH]nnc2c1 — remaining binding (cell-free assay; competition with immobilised ligand; 1 µM): 98%
c1ccc(CNc2nc(N3CCOc4ccccc43)nc3c2CCCC3)cc1 — inhibition (target engagement in cells; inhibitor; chemoproteomics; 20 mM): -2.4%
Oc1cccc(-c2nc(N3CCOCC3)c3oc4ncccc4c3n2)c1 — remaining signal (cell-free assay; 0.5 µM): 84.2%
Cc1cnc(NC2CCOCC2)nc1-n1cnc(C(=O)NC(CN)c2cc(F)cc(Cl)c2)c1 (centres unmarked) — remaining activity (enzyme activity; inhibitor; radiometric; 1 µM): 101%
CNC(=O)Nc1ccc2c(c1)[C@@]1(CC2)OC(=O)N(CC(=O)N(Cc2ccc(F)cc2)[C@@H](C)C(F)(F)F)C1=O — remaining binding (cell-free assay; competition with immobilised ligand; 1 µM): 88%
Cc1ccc(C(=O)Nc2ccc(CN3CCN(C)CC3)c(C(F)(F)F)c2)cc1C#Cc1cnc2cccnn12 — remaining activity (enzyme activity; inhibitor; 23.5 nM): 54%
O=C(Nc1ccc(Oc2ccc(F)cc2)cc1)N1CCc2ncccc2[C@H]1c1ccc(F)cc1 — remaining binding (cell-free assay; competition with immobilised ligand; 1 µM): 88%
CCN(CC)CCNC(=O)c1c(C)[nH]c(/C=C2\C(=O)Nc3ccc(F)cc32)c1C — inhibition (enzyme activity; inhibitor; 0.3 µM): 31%
c1ccc(N2CCN(Cc3nc4ccccc4[nH]3)CC2)nc1 — remaining binding (binding; competition with immobilised ligand; 1 µM): 100%
CC(C)(C)c1nc(-c2cccc(NS(=O)(=O)c3c(F)cccc3F)c2F)c(-c2ccnc(N)n2)s1 — remaining activity (enzyme activity; inhibitor; radiometric; 1 µM): 84%
